Assay [1] relates to Rattus norvegicus. Briefly: Concentration which increases the arterial blood pressure by 20 mmHg in the pithed rat in vivo by intravenous administration. It counts as functional, Artery.
Assay [2] is filed under the species Canis familiaris. Briefly: Effective concentration of compound in isolated canine saphenous vein. In kind it is functional. The following applies: Canis lupus familiaris. Put shortly:
(§1)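 Isolated canine blood vessels (saphenous vein without endothelium; femoral artery) exposed to increasing agonist concentrations; contractile responses measured.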

The species named for assay [3] is Canis familiaris. Briefly: Effective Concentration compound in isolated canine femoral artery. It counts as functional. To be noted: Canis lupus familiaris. The procedure, abridged: as §1
The species named for assay [4] is Canis familiaris. Briefly: Maximum contractile response expressed as percentage (mean) of the maximal contraction to KCl (100 mM) in the isolated saphenous vein.
Assay [5] is filed under the species Rattus norvegicus. Briefly: The maximal pressure response caused by the compound in pithed rat. It counts as functional.
Assay [6] is filed under the species Canis familiaris. Briefly: Maximum contractile response expressed as percentage (mean) of the maximal contraction to KCl (100 mM) in the isolated femoral artery.
The species entered for assay [7] is Canis familiaris. Kind of assay: Maximum contractile response expressed as percentage (mean) of the maximal contraction to KCl (100 mM) in the isolated saphenous vein. The source holds these as a separate data set.
The species entered for assay [8] is Canis familiaris. Kind of assay: Maximum contractile response expressed as percentage (mean) of the maximal contraction to KCl (100 mM) in the isolated femoral artery. This is another data set of the same source.
Assay [9] can be described thus: C20 ratio was determined in the presence or absence of 0.1 mg of prazosin for the compound which are indicative of the contribution of alpha-1 adnergic mechanisms to the pressor response. In kind it is functional. Put shortly:
(§2)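 Pithed rats received test compound as cumulative iv doses, and mean arterial pressure was recorded. C20 is the iv dose (µg/kg) that raises arterial pressure by 20 mmHg (mean ± SEM, n = 5). The same cumulative doses were repeated 10 min after iv prazosin 100 µg/kg or iv yohimbine 1 mg/kg. The ratio is C20 without antagonist over C20 with antagonist.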

Assay [10] is described as follows: C20 ratio was determined in the presence or absence of 1 mg of yohimbine for the compound which are indicative of the contribution of alpha-2 adnergic mechanisms to the pressor response. It counts as functional. Put shortly: as §2

SMILES strings stand for the structures. Some results are limits rather than exact numbers.

In general, EC50 refers to the concentration at which the effect is half-maximal. High values mean weaker potency, low ones greater potency. `Cc1ccc2c(c1)C[C@]1(CC2)CN=CN1` had a C20 in the assay on Rattus norvegicus [1] of 44.8 µg/kg. Further, the values for the concentration giving a half-maximal response (EC50) in the assay listed under Canis familiaris [2] and in the assay filed under Canis familiaris [3] were 2.8 µM and greater than 3 µM, respectively. Further, the Emax in the assay filed under Canis familiaris [4] was 39.4; in the assay listed under Canis familiaris [6], 8.4. The Max in the assay filed under Rattus norvegicus [5] is given as 109 mmHg.
The compound `Cc1ccc2c(c1)CC1(CC2)CN=CN1` (stereo unspecified) displayed a C20 in the assay with Rattus norvegicus [1] of 6.7 µg/kg. Besides, the EC50 is 0.36 µM in the assay listed under Canis familiaris [2] and greater than 3 µM in the assay listed under Canis familiaris [3]. Besides, the Emax in the assay filed under Canis familiaris [4] is 68.5; in the assay filed under Canis familiaris [6], 7.7. The same compound yielded a Max in the assay filed under Rattus norvegicus [5] of 112 mmHg.
For the compound `Cc1ccc2c(c1)C[C@@]1(CC2)CN=CN1`, the C20 in the assay on Rattus norvegicus [1] was 5.8 µg/kg. Further, the EC50 in the assay filed under Canis familiaris [2] was 0.22 µM; in the assay filed under Canis familiaris [3], greater than 3 µM. For the same compound, the Emax in the assay filed under Canis familiaris [7] turned out to be 78.3; in the assay listed under Canis familiaris [8], 15.8. The Max in the assay listed under Rattus norvegicus [5] is 106 mmHg.
For the compound `FC(F)(F)c1ccc(Cl)c(NC2=NCCN2)c1`, the Ratio in [9] amounted to 16; in assay [10] it was 1.8. Moreover, in the assay on Rattus norvegicus [1], the C20 was determined as 8.6 µg/kg. The EC50 is 2.02 µM in the assay listed under Canis familiaris [2] and 10.9 µM in the assay listed under Canis familiaris [3]. Also, the values for the Emax in the assay filed under Canis familiaris [4] and in the assay filed under Canis familiaris [6] were 54.4 and 19.7, respectively. The compound further yielded a Max in the assay filed under Rattus norvegicus [5] of 129 mmHg.

Values taken from ChEMBL document CHEMBL1130142, “(S)-spiro[(1,3-diazacyclopent-1-ene)-5,2'-(7'-methyl-1',2',3',4'- tetrahydronaphthalene)]: resolution, stereospecific synthesis, and preliminary pharmacological characterization as a partial alpha-adrenergic agonist” (J Med Chem, 1997).
